Screening data as filed in PubChem BioAssay.
NR2E3 ag-1 – activates human photoreceptor nuclear receptor NR2E3. Q9Y5X4. inhibition of corepressor binding, % at 4.78 µM. 320,000 tested, 0.12% active. GST-NR2E3/biotin-RetCOR TR-FRET, 1536-well;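 active means percent inhibition above the cutoff of mean plus 3 SD of all tested compounds, set per screening campaign, cut at about 20% in these data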;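 further: 0% = DMSO wells and 100% = biotin wells as full block of FRET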
Target sequence (Q9Y5X4 whole entry, looked up): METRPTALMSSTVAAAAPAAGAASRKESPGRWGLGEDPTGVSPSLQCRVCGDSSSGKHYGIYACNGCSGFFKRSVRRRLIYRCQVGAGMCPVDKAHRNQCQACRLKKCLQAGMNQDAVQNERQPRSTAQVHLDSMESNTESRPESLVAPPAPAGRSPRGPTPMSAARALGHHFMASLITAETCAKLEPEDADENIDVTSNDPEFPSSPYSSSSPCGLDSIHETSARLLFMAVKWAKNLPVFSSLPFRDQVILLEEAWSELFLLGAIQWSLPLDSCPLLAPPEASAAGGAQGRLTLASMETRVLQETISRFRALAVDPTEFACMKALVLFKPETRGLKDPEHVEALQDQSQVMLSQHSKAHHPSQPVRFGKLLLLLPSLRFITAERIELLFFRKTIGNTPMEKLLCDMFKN
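System: GST-tagged NR2E3 plus biotinylated RetCOR corepressor; Buffer or medium: pH 7.5 Tris-based buffer; Probe or stimulus: RetCOR corepressor, biotinylated, 7 nM; Doses: compound at 4.8 µM, single dose; Schedule: 5 h incubation at 4 °C; Technique: time-resolved FRET; Evaluation: percent inhibition of TR-FRET ratio; Replication: one well per compound, singlicate testing.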
MsrA act – activators of bovine methionine sulfoxide reductase A | purified bovine MsrA, absorbance read-out | activation, % at 10.6 µM | 360,000 tested, 0.3% active; in the data active means activation above about 7.5%;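 further: 0% = vehicle and 100% = reference activator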
GalR3 antagonist – antagonists of human GalR3; HEK293 GalR3-CNG cAMP membrane potential fluorescence; galR3 body fused to GalR1 C-terminus; inhibition, % at 3 µM; 360,000 tested, 0.44% active;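 active means inhibition above the screen-wide average plus 3 SD, cut at about 13% in these data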;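 further: forskolin and galanin both at EC90 stimulate the cells; cAMP rise reported by CNG channel membrane potential dye signal; 0% = forskolin plus galanin with DMSO and 100% = forskolin alone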
Target sequence (O60755 1-299 limits assumed): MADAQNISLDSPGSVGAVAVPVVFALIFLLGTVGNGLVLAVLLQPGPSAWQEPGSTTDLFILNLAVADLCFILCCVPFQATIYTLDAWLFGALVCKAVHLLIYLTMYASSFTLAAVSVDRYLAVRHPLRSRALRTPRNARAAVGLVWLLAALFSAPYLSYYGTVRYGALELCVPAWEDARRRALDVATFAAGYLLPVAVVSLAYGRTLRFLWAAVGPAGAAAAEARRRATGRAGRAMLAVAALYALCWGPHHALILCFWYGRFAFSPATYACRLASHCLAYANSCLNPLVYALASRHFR
NR2E3 ag-2 – agonists of human NR2E3 nuclear receptor; Q9Y5X4; CHO-S Gal4-NCOR/VP16-NR2E3 two-hybrid, luciferase; inhibition of corepressor binding, % at 3.98 µM; 360,000 tested, 0.35% active;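 active means inhibition above the mean of all tested compounds plus 3 SD, cut at about 70% in these data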;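 further: 0% = DMSO with NR2E3 transfected cells and 100% = cells lacking NR2E3 construct; higher means lower luciferase signal from less NR2E3 corepressor binding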
MsrA inhibitor – inhibitors of bovine MsrA; AID 651718; 360,000 tested, 0.75% active; inhibition, % at 15.5 µM; purified bovine MsrA, absorbance read-out;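 further: 0% = vehicle wells with enzyme and 100% = reference inhibitor wells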
NadD block – inhibitors of Staphylococcus aureus NadD | purified NadD enzyme, colorimetric absorbance read-out | inhibition, % at 20 µM | 360,000 tested, 0.78% active | AID 602399; in the data active means inhibition above about 26%
NR2E3 ag confirm – confirmation of human NR2E3 agonists. shares compounds with NR2E3 ag-2. CHO-S mammalian two-hybrid NR2E3-NCOR, luciferase luminescence. inhibition, % at 3.98 µM. 2,300 tested, 51% active. AID 624378;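 active means average inhibition above a cutoff equal to the mean inhibition of all tested compounds plus one SD, cut at about 70% in these data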;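 further: 0% = DMSO in NR2E3 cells and 100% = DMSO in cells lacking NR2E3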
VP16 counter – counter-screen for NR2E3 agonists: GAL4-VP16 reporter inhibitors | 2,300 tested, 29% active | shares compounds with NR2E3 ag-2 | inhibition, % at 3.98 µM | CHO-S GAL4-VP16 luciferase reporter, luminescence;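 active means mean inhibition above a cutoff equal to the average over all tested compounds plus one standard deviation, cut at about 70% in these data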;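 further: luciferase from a UAS reporter driven by GAL4-VP16 transactivation; 0% = DMSO with VP16-transfected cells and 100% = DMSO with cells lacking VP16; higher means less reporter light so more repression of VP16 activity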
MsrA conf – bovine MsrA inhibition, confirmed; 2,300 tested, 41% active; inhibition, % at 15.5 µM; purified bovine MsrA, absorbance read-out; shares compounds with MsrA inhibitor;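 further: coupled to thioredoxin reductase with NADPH and selenocystamine and DMSO as substrate; 0% = vehicle only and 100% = full effect of reference inhibitor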
GalR3 conf – confirmation of human galanin receptor 3 antagonists | HEK293 GalR3 CNG cAMP biosensor, membrane potential fluorescence; galR3 fused to GalR1 carboxy tail; challenged with forskolin and galanin at EC90 | inhibition, % at 3 µM | AID 652245 | shares compounds with GalR3 antagonist | 1,600 tested, 59% active;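 active means inhibition above the primary screen's cutoff, the mean inhibition of all screened compounds plus 3 SD, cut at about 13% in these data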;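 further: 0% = forskolin plus galanin and 100% = forskolin alone with DMSO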
CNG parental – counter-screen for GalR3 antagonists: nonspecific agonists in parental HEK-CNG cells | shares compounds with GalR3 antagonist | HEK293-CNG parental cells, cAMP membrane potential fluorescence; normalised: DMSO wells 0%, forskolin wells 100% | activation, % at 3 µM | 1,600 tested, 10% active; in the data active means activation above about 1.3%
Starred values were filed as active, the others as inactive; · = not tested or not shown. This is a sample that favours compounds with a hit; in the whole collection about 2.5% have one here. Unless noted, no stated cut-off is given here; in the data, active means inhibition above about 4.5%; inactive means the rest.

SMILES	NR2E3 ag-1	MsrA act	GalR3 antagonist	NR2E3 ag-2	MsrA inhibitor	NadD block	NR2E3 ag confirm	VP16 counter	GalR3 conf	CNG parental	others
COc1cc2c(cc1OC)-c1cc(Nc3ccc4c(c3)OCCO4)nc(=O)n1CC2	3.4	-4.7	59.3*	55.0	5.1*	13.0	28.4	-11.6	57.1*	-0.4	MsrA conf=3.9
Cc1ccc(S(=O)(=O)NCc2ccncc2)cc1C	4.1	-1.9	87.8*	61.5	-1.1	0.3	91.7*	76.4*	104.9*	-0.5
Cc1cc(Br)c(S(=O)(=O)NCc2ccncc2)cc1C	2.4	-3.8	100.8*	81.8*	-1.0	-2.8	70.3*	65.6	105.1*	-0.3
c1ccc2c(c1)OCC(CNc1ncnc3sccc13)O2 (stereo unspecified)	2.2	3.1	97.1*	84.0*	-0.9	-1.2	96.9*	86.6*	104.8*	-0.4
Cc1nnc(Nc2ccc(F)cc2)c2ccccc12	0.6	2.8	-1.2	-22.9	1.1	-3.7	·	·	·	·
CCn1cc(C(=O)NC2CCCc3c2cnn3-c2cccc(C)c2C)cn1 (stereo unspecified)	-0.1	-1.8	97.0*	104.9*	-0.9	-3.0	94.8*	88.3*	113.9*	-0.5
COc1cccc(CN(C)C[C@H]2OCc3cnnn3CCCC(=O)N([C@H](C)CO)C[C@@H]2C)c1	·	-8.4	0.9	-1.8	-0.9	-0.8	·	·	·	·
COc1ccccc1CNc1ncnc2sccc12	-2.0	-7.1	76.5*	100.2*	-2.0	-8.1	92.2*	76.2*	103.6*	0.6
O=C(c1cc(COc2cccc3cnccc23)on1)N1CCCC(CCCO)C1 (stereo unspecified)	-0.3	-0.6	96.8*	109.6*	-0.9	0.2	98.7*	92.9*	104.0*	-0.2
O=C(Nc1ccc(Cl)c(C(F)(F)F)c1)c1ccncc1	-2.1	-2.7	-3.9	3.1	0.4	0.3	·	·	·	·
O=S(=O)(NCc1ccncc1)c1ccc(Br)s1	0.9	-7.5	104.8*	102.6*	-0.7	-2.4	92.1*	77.8*	116.3*	-0.1
COc1cc(S(=O)(=O)NCc2ccncc2)ccc1Br	3.9	-9.1	63.1*	94.5*	-1.6	1.7	78.4*	68.5	90.1*	-0.3
O=C(Nc1cccc([N+](=O)[O-])c1)c1cc2ccccc2cc1O	5.6	-10.4	62.2*	84.8*	0.5	16.4	98.7*	69.5	73.6*	1.1
CC(NCCC(c1ccccc1)c1ccccc1)c1ccccc1 (stereo unspecified)	2.4	0.3	-5.3	-6.3	-1.1	0.0	·	·	·	·
Cc1ccc(SCCn2nc(C(=O)O)c3ccccc3c2=O)cc1	-1.8	0.6	10.3	-34.7	-0.4	-6.9	·	·	·	·
Cc1nn(Cc2ccc(C(=O)NC(C)(C)C)o2)c(C)c1Br	-2.3	-0.7	-4.7	57.2	0.4	5.2	61.2	63.4	·	·
Cc1cc(-c2ccccc2)nc2[n+]1CCN2C	1.6	-10.9	-9.9	-5.1	0.7	-3.3	·	·	·	·
COc1ccc(CCNc2ncnc3sccc23)cc1OC	-4.0	-1.4	73.0*	89.9*	-0.5	-1.5	98.3*	89.9*	129.1*	-0.2
NC(=O)c1nnn(Cc2cc(Cl)c(C(=O)c3ccc(Cl)cc3)c(Cl)c2)c1N	·	-5.2	96.7*	91.5*	-0.7	7.3	96.0*	82.3*	120.2*	-1.3
Cn1c2ccccc2c2cnn(CC(=O)O)c(=O)c21	1.1	-4.2	·	11.1	2.1	1.4	·	·	0.6	0.9
CCOC(=O)CCc1cccc2c1CCC2=O	-2.0	0.0	·	-6.3	0.4	1.9	·	·	4.5	0.5
Cc1c(C(=O)Nc2ccc3c(c2)OCCO3)sc2nc(-c3ccccc3)cn12	1.8	-3.4	-2.3	65.9	1.6	7.6	69.5	57.2	·	·
Cc1cc(N)ccc1-n1c(C)ccc1C	3.1	-2.1	-6.4	-21.6	2.5	15.4	·	·	·	·
CCN(C1CCCCC1)S(=O)(=O)c1ccc(S(=O)(=O)NCc2ccncc2)cc1	0.5	2.3	16.0*	90.8*	-0.1	-0.7	88.0*	73.7*	48.9*	-0.6
O=C1C=C(c2ccc(C(=O)O)cc2)C[C@@H](c2ccc3c(c2)OCO3)C1	5.2	-7.5	-0.9	-75.4	0.6	-1.9	·	·	·	·
SMILES	NR2E3 ag-1	MsrA act	GalR3 antagonist	NR2E3 ag-2	MsrA inhibitor	NadD block	NR2E3 ag confirm	VP16 counter	GalR3 conf	CNG parental	others
CC(C)C(=O)NN1c2ccccc2CCc2ccccc21	-1.8	0.3	-2.5	-15.1	-0.2	-3.5	·	·	·	·
CC1(C)CCC(=NNC(N)=S)CC1	·	-6.5	-2.0	-0.2	-0.5	4.1	·	·	·	·
CCCc1cc(=O)[nH]c(SC/C=C/c2ccccc2)n1	1.0	-1.5	0.7	16.4	0.2	4.7	·	·	·	·
Cc1cccc(-n2ncc3c2CCCC3NC(=O)c2ccncc2)c1C (stereo unspecified)	·	-6.2	89.7*	83.0*	-1.9	1.0	85.1*	76.8*	110.7*	-0.5
COCCCNC(=S)N(CCCO)Cc1cc2cc3c(cc2[nH]c1=O)OCO3	-0.8	-1.8	-6.5	-21.3	1.7	2.5	·	·	·	·
CCNC(=S)N1CCN(c2ccccn2)CC1	-2.5	-10.9	-5.4	-13.9	-0.5	-3.7	·	·	·	·
CCOC(=O)c1sc(-c2ccc(C)cc2)c(C#N)c1C	2.9	-0.8	-6.2	5.1	-0.9	4.9	·	·	·	·
COc1ccccc1CC(NC(C)=O)C(=O)NC1CCN(c2nnnn2-c2ccccc2)CC1 (stereo unspecified)	0.3	-1.1	·	-15.6	·	-0.8	·	·	·	·
CCCCNC(=O)C1(C)CCN1C(=O)c1ccncc1 (stereo unspecified)	·	-1.5	-7.2	-36.9	0.0	1.2	·	·	·	·
COC1=C(OC)C(=O)C(CCCCCCCCCCO)=C(C)C1=O	·	-2.5	-3.9	54.2	0.2	-0.6	27.7	52.3	·	·
C=CC[n+]1c(/C=C2\C=Cc3cc(C)ccc3N2CC)ccc2ccccc21	0.3	-3.3	45.2*	89.8*	-0.7	11.0	98.4*	90.6*	64.2*	6.1*
